The source of these data is PubChem BioAssay AID588724 (Johns Hopkins Ion Channel Center, 2011).

The structures appear in SMILES notation. Where “and” joins values, the source holds several entries; their conditions need not be identical. Identical values can stand only once. Calls of active or inactive are those of the source.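 The calls were made as follows: active = blocks the KCNK9 potassium channel at some tested dose and a concentration-response curve can be fitted; inactive = no blocking at any dose, or no curve could be fitted.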

Sequence of Potassium channel subfamily K member 9 (Homo sapiens) (Q9NPC2 whole entry, looked up): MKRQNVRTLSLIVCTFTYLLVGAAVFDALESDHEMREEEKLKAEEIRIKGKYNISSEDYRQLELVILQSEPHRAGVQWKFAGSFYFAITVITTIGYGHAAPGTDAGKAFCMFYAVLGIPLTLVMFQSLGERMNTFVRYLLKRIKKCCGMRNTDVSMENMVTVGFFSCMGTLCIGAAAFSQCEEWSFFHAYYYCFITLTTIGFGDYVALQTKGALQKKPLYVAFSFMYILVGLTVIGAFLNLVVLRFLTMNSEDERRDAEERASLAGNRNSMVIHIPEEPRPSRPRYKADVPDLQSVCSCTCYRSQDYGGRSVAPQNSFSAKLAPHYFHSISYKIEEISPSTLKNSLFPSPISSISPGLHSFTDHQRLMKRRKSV

The first assay addresses Potassium channel subfamily K member 9 (Homo sapiens) (UniProt Q9NPC2). Put plainly: blockers of TASK3 potassium channel KCNK9 – cell-based, round III, SAR follow-up (AID 588724). The following applies: HEK293-KCNK9, FluxOR thallium flux fluorescence. The method in brief: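 Times: 90 min dye, 20 min compound, RT, dark / Test system: stable KCNK9-expressing HEK293 cells / Also added: thallium/potassium stimulus, 5x stock of 25 mM K2SO4 plus 7 mM Tl2SO4 / Technique: FluxOR thallium-sensitive dye fluorescence, 10 s baseline, 110 s post-stimulus recording / Repeats: replicates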
One may read the IC50 as the concentration that gives 50% inhibition. In the case of `CC(C1CC2CCC1C2)n1c(-c2cccc(F)c2)n[nH]c1=S` (stereo not drawn), the IC50 was 134 nM.

Take `CC(C1CC2CCC1C2)n1c(-c2ccco2)n[nH]c1=S` (stereo not drawn): the half-maximal inhibitory concentration (IC50) is 150 nM and 290 nM.

As to `CC(CC1CC2CCC1C2)n1c(-c2ccco2)n[nH]c1=S` (stereo not drawn), the IC50 is 292 nM.

On to `CC(C1CC2CCC1C2)n1c(-c2ccco2)nnc1C(F)(F)F` (stereo not drawn), for which the IC50 was 16400 nM.

Consider `CC(C1CC2CCC1C2)n1c(SCC(=O)c2ccccc2)nnc1-c1ccco1` (stereo not drawn), for which the IC50 is 5210 nM.

Turning to `CC(C1CCCCC1)n1c(-c2ccco2)n[nH]c1=S` (stereo not drawn), the IC50 is 3580 nM.

On to `COc1cccc(-c2nnc(S(C)(=O)=O)n2C(C)C2CC3CCC2C3)c1` (stereo not drawn), for which the IC50 is 18000 nM.

Take `C[C@H](C1CCCCC1)n1c(-c2ccco2)n[nH]c1=S`: the IC50 was 187 nM.

As for `COc1cc(OC)cc(-c2n[nH]c(=S)n2C(C)C2CC3CCC2C3)c1` (stereo not drawn), the IC50 was 1030 nM.

Turning to `CC(C1CC2CCC1C2)n1cnnc1-c1ccco1` (stereo not drawn), the IC50 is 1700 nM.

On to `CC(CCC1CCCC1)n1c(-c2ccco2)n[nH]c1=S` (stereo not drawn), for which the IC50 is 907 nM.

In the case of `CC(C1CC2CCC1C2)N(C)C(=O)c1ccco1` (stereo not drawn), the IC50 was 361 nM.

As to `CC(C1C2CCC1CC2)n1c(-c2ccco2)n[nH]c1=S` (stereo not drawn), the IC50 is 1170 nM.

On to `COc1cccc(-c2n[nH]c(=S)n2C(C)C2CC3CCC2C3)c1OC` (stereo not drawn), for which the IC50 is 2360 nM.

As for `CC(C1CC2CCC1C2)n1c(-c2ccccn2)n[nH]c1=S` (stereo not drawn), the IC50 was 2370 nM.

As to `COc1ccccc1C(=O)Nc1cccc(NC(=O)c2cccc3ccccc23)c1`, the concentration for half-maximal inhibition (IC50) was 236 nM.

For `CC(C1CC2CCC1C2)n1c(SCc2ccccc2)nnc1-c1ccco1` (stereo not drawn), the half-maximal inhibitory concentration (IC50) is 1390 nM.

Consider `COc1ccc(C(=O)CSc2nnc(-c3ccco3)n2C(C)C2CC3CCC2C3)cc1OC` (stereo not drawn), for which the IC50 was 1840 nM.

Turning to `COc1cccc(C(=O)CSc2nnc(-c3ccco3)n2C(C)C2CC3CCC2C3)c1` (stereo not drawn), the IC50 was 4650 nM.

In the case of `CC(C1CC2CCC1C2)n1c(SCC#N)nnc1-c1cccs1` (stereo not drawn), the IC50 is 17700 nM.

For the compound `CC(C)c1ccccc1C(=O)Nc1cccc(NC(=O)c2ccccc2OC(F)(F)F)c1`, the IC50 was 732 nM.

Regarding `CC(C1CC2CCC1C2)n1c(SC(F)F)nnc1-c1ccco1` (stereo not drawn), the IC50 is 8460 nM.

Take `CSc1nnc(-c2ccco2)n1C(C)C1CC2CCC1C2` (stereo not drawn): the concentration for half-maximal inhibition (IC50) was 21400 nM.

With `CC(C1CC2CCC1C2)n1c(-c2cccc(N(C)C)c2)n[nH]c1=S` (stereo not drawn), the IC50 was 2270 nM.

Consider `CC(C1CC2CCC1C2)n1c(-c2cccn2C)n[nH]c1=S` (stereo not drawn), for which the IC50 was 1390 nM.

Regarding `COc1ccc(CCSc2nnc(-c3ccco3)n2C(C)C2CC3CCC2C3)cc1OC` (stereo not drawn), the concentration for half-maximal inhibition (IC50) was 2240 nM.

Consider `CC(C)Oc1ccccc1C(=O)Nc1cccc(NC(=O)c2ccccc2OC(F)(F)F)c1`, for which the IC50 is 65.1 nM.

Regarding `CC(C1CC2CCC1C2)n1c(SCC(=O)c2ccc(Cl)c(Cl)c2)nnc1-c1ccco1` (stereo not drawn), the IC50 is 7770 nM.

For the compound `CC(C1CC2CCC1C2)n1c(SCC(=O)c2ccc3c(c2)OCO3)nnc1-c1ccco1` (stereo not drawn), the IC50 was 1600 nM.

As for `CC(C1CC2CCC1C2)n1c(-c2cccs2)n[nH]c1=S` (stereo not drawn), the IC50 is 110 nM.

As to `CC(C1CC2CCC1C2)n1c(-c2ccccc2F)n[nH]c1=S` (stereo not drawn), the IC50 was 109 nM.

For the compound `COc1ccc(C(=O)CSc2nnc(-c3ccco3)n2C(C)C2CC3CCC2C3)cc1` (stereo not drawn), the IC50 was 9140 nM.

Take `C[C@@H](C1CCCCC1)n1c(-c2ccco2)n[nH]c1=S`: the IC50 was 9410 nM.

Turning to `COc1cccc(Cc2n[nH]c(=S)n2C(C)C2CC3CCC2C3)c1` (stereo not drawn), the IC50 is 2570 nM.

In the case of `CC(NC(=O)c1ccco1)C1CC2CCC1C2` (stereo not drawn), the IC50 is 13400 nM.

Still in this assay, the particulars now being: HEK293-KCNK9, FluxOR thallium flux fluorescence; at 30 µM (top of the series).
In the case of `CC(C1CC2CCC1C2)n1c(-c2ccncc2)n[nH]c1=S` (stereo not drawn), the “normalised flux ratio, lower = inhibition” value is “inactive”.

On to `CC(C1CC2CCC1C2)n1c(-c2cccnc2)n[nH]c1=S` (stereo not drawn), for which the “normalised flux ratio, lower = inhibition” value is “inactive”.

On to `S=c1[nH]nc(-c2ccco2)n1C1CC2CCC1C2` (stereo not drawn), for which the “normalised flux ratio, lower = inhibition” value is “inactive”.

On to `CC(c1cccc2ccccc12)n1c(-c2ccco2)n[nH]c1=S` (stereo not drawn), for which the “normalised flux ratio, lower = inhibition” value is “inactive”.

As for `CC(C1CC2CCC1C2)n1c(-c2ccco2)n[nH]c1=O` (stereo not drawn), the “normalised flux ratio, lower = inhibition” value was “inactive”.

On to `CC(C1CC2CCC1C2)n1c(-c2ccc(N(C)C)cc2)n[nH]c1=S` (stereo not drawn), for which the “normalised flux ratio, lower = inhibition” value was “inactive”.

Turning to `COc1ccccc1C(=O)Nc1cc(NC(=O)c2ccccc2C(C)C)ccc1F`, the “normalised flux ratio, lower = inhibition” value was “inactive”.

On to `S=c1[nH]nc(-c2ccco2)n1CC1CC2CCC1C2` (stereo not drawn), for which the “normalised flux ratio, lower = inhibition” value was “inactive”.
